Results reported in ChEMBL document CHEMBL1132659, “Novel 2-phenylimidazo[1,2-a]pyridine derivatives as potent and selective ligands for peripheral benzodiazepine receptors: synthesis, binding affinity, and in vivo studies” (J Med Chem, 1999).

Columns and labels:
[1] = target: GABA-A receptor; anion channel; assay: Affinity benzodiazepine receptor as ability to displace [3H]flunitrazepam from binding to membrane preparations from rat cerebral cortex.; type: tissue-based
Outline: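 Rat cerebral cortex homogenised in ice-cold 50 mM Tris-HCl pH 7.4, centrifuged twice at 20000g and resuspended; 0.4-0.5 mg protein incubated with 0.5 nM [3H]flunitrazepam for 60 min at 0 °C. Filtration, then scintillation counting. Nonspecific binding defined with 5 μM diazepam. pIC50 from means of 3 experiments run in duplicate.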

[2] = target: T1, Translocator protein (Rattus norvegicus, UniProt P16257); assay: Displacement of [3H]-PK 11195 from peripheral-type benzodiazepine receptor of rat cerebral cortex membranes; type: cell membranes, Membrane
[3] = target: T1, Translocator protein; assay: Displacement of [3H]-PK 11195 from peripheral-type benzodiazepine receptor of rat ovary membranes; type: cell membranes, Female gonad, Membrane
[4] = target: T2, GABA-A receptor; alpha-1/beta-2/gamma-2 (Homo sapiens) (UniProt P14867+P47870+P18507); assay: Modulatory activity against human GABA-A receptor alpha-1-beta-2-gamma-2 subunits expressed in Xenopus laevis Oocytes at 10 uM; type: cell-based
Outline: (§1)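 Xenopus stage V–VI oocytes, defolliculated with collagenase, nuclear-injected with α1, β2, γ2 cDNAs and cultured at 19 °C. Two-electrode voltage clamp at -70 mV began about 24 h later, under MBS perfusion at room temperature. Drug applied for 20 s; value is percent change of the current evoked by GABA EC20 (2-10 μM). Means from 6–14 oocytes ± SEM.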

[5] = target: T2, GABA-A receptor; alpha-1/beta-2/gamma-2 (Homo sapiens); assay: Modulatory activity against human GABA-A receptor alpha-1-beta-2-gamma-2 subunits expressed in Xenopus laevis Oocytes at 100 uM; type: cell-based; outline: as §1
[6] = target: T2, GABA-A receptor; alpha-1/beta-2/gamma-2 (Homo sapiens); assay: Modulatory activity against human GABA-A receptor alpha-1-beta-2-gamma-2 subunits expressed in Xenopus laevis Oocytes at 50 uM; type: cell-based; outline: as §1

T1 sequence (P16257 whole entry, looked up): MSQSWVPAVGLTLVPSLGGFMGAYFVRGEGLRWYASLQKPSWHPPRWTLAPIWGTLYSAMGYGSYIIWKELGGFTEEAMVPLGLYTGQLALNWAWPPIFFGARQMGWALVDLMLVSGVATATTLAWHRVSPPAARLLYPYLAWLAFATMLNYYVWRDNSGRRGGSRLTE

Compound `CCCN(CCC)C(=O)Cc1c(-c2ccc(Cl)cc2)nc2c(Br)cc(Br)cn12` has a pIC50 [1] of 5, an IC50 [2] of 0.000794 µM and an IC50 [3] of 0.00158 µM.

For `CCCCCCN(CCCCCC)C(=O)Cc1c(-c2ccc(Cl)cc2)nc2ccccn12`, the pIC50 [1] was 3.83, the IC50 [2] was 0.182 µM and the IC50 [3] was 0.178 µM.

In the case of `CCCN(CCC)C(=O)Cc1c(-c2ccccc2)nc2ccc(C(N)=O)cn12`, the pIC50 [1] is reported as 5.58, the IC50 [2] is reported as 0.457 µM and the IC50 [3] is reported as 0.302 µM.

Work on `CCCNC(=O)Cc1c(-c2ccc(Cl)cc2)nc2ccccn12` yielded a pIC50 [1] of 6.93, an IC50 [2] of 0.589 µM and an IC50 [3] of 1.62 µM.

Work on `CCCN(CCC)C(=O)Cc1c(-c2ccc(Cl)cc2)nc2c(OC)cccn12` yielded a pIC50 [1] of 4.19, an IC50 [2] of 0.0166 µM and an IC50 [3] of 0.0209 µM.

Work on `CCCNC(=O)Cc1c(-c2ccccc2)nc2ccccn12` yielded a pIC50 [1] of 6.09, an IC50 [2] of 2 µM and an IC50 [3] of 2 µM.

Compound `CCCN(CCC)C(=O)Cc1c(-c2ccc(Cl)cc2)nc2c([N+](=O)[O-])cccn12` has a pIC50 [1] of 5, an IC50 [2] of 0.00575 µM and an IC50 [3] of 0.00871 µM.

Compound `CCCN(CCC)C(=O)Cc1c(-c2ccc(Cl)cc2)nc2c(Cl)cc(C(F)(F)F)cn12` has a pIC50 [1] of 5, an IC50 [2] of 0.00182 µM and an IC50 [3] of 0.00282 µM.

`CCCN(CCC)C(=O)Cc1c(-c2ccccc2)nc2ccccn12` was tested, and the pIC50 [1] was 6.28, the IC50 [2] was 0.1 µM and the IC50 [3] was 0.0955 µM.

`CCCCNC(=O)Cc1c(-c2ccccc2)nc2c(Cl)cc(Cl)cn12` was tested, and the pIC50 [1] was 4, the IC50 [2] was 0.295 µM and the IC50 [3] was 0.389 µM.

For `CCCN(CCC)C(=O)Cc1c(-c2ccccc2)nc2c(C)cccn12`, the pIC50 [1] was 4.85, the IC50 [2] was 0.02 µM and the IC50 [3] was 0.0417 µM.

`CCCN(CCC)C(=O)Cc1c(-c2ccccc2)nc2c(NC(C)=O)cccn12` showed a pIC50 [1] of 4.96, an IC50 [2] of 0.257 µM and an IC50 [3] of 0.447 µM.

In the case of `CCCN(CCC)C(=O)Cc1c(-c2ccccc2)nc2c(N)cccn12`, the pIC50 [1] is reported as 5.27, the IC50 [2] is reported as 0.00427 µM and the IC50 [3] is reported as 0.00575 µM.

Compound `CCCN(CCC)C(=O)Cc1c(-c2ccccc2)nc2c(OC)cccn12` has a pIC50 [1] of 5.27, an IC50 [2] of 0.0468 µM and an IC50 [3] of 0.049 µM.

`CCCN(CCC)C(=O)Cc1c(-c2ccc(Cl)cc2)nc2c(NC)cccn12` gave a pIC50 [1] of 4, an IC50 [2] of 0.00372 µM and an IC50 [3] of 0.00794 µM.

`CCCN(CCC)C(=O)Cc1c(-c2ccc(Cl)cc2)nc2c(NC(C)=O)cccn12` was tested, and the pIC50 [1] was 4.09, the IC50 [2] was 0.01 µM and the IC50 [3] was 0.0331 µM.

For `CCCCN(CCCC)C(=O)Cc1c(-c2ccc(Cl)cc2)nc2ccccn12`, the pIC50 [1] was 7.04, the IC50 [2] was 0.00589 µM and the IC50 [3] was 0.0105 µM. It also gave an Activity [4] of under 23.2, an Activity [5] of under 23.9 and an Activity [6] of under 35.

For `CCCN(CCC)C(=O)Cc1c(-c2ccccc2)nc2c(Cl)cc(Cl)cn12`, the pIC50 [1] was 2.4, the IC50 [2] was 0.00302 µM and the IC50 [3] was 0.00427 µM.

In the case of `CCCN(CCC)C(=O)Cc1c(-c2ccc(Cl)cc2)nc2ccccn12`, the pIC50 [1] is reported as 7.19, the IC50 [2] is reported as 0.01 µM and the IC50 [3] is reported as 0.0331 µM.

`CCCN(CCC)C(=O)Cc1c(-c2ccccc2)nc2c([N+](=O)[O-])cccn12` was tested, and the pIC50 [1] was 4.8, the IC50 [2] was 0.0851 µM and the IC50 [3] was 0.12 µM.

`CCCN(CCC)C(=O)Cc1c(-c2ccccc2)nc2c(C)cc(Br)cn12` was tested, and the pIC50 [1] was 4.27, the IC50 [2] was 0.00162 µM and the IC50 [3] was 0.00263 µM.

With `CCCN(CCC)C(=O)Cc1c(-c2ccc(Cl)cc2)nc2c(C)cccn12` the pIC50 [1] was 2.4, the IC50 [2] was 0.00141 µM and the IC50 [3] was 0.00282 µM. The Activity [4] was -9.6, the Activity [5] was under -44.3 and the Activity [6] was under -38.7.

In the case of `CCN(CC)C(=O)Cc1c(-c2ccccc2)nc2ccccn12`, the pIC50 [1] is reported as 5.68, the IC50 [2] is reported as 0.437 µM and the IC50 [3] is reported as 0.525 µM.

Work on `CCCN(CCC)C(=O)Cc1c(-c2ccccc2)nc2c(Cl)cccn12` yielded a pIC50 [1] of 4.59, an IC50 [2] of 0.0229 µM and an IC50 [3] of 0.0158 µM.

Work on `CCCCCCN(CCCCCC)C(=O)Cc1c(-c2ccccc2)nc2ccccn12` yielded a pIC50 [1] of 3.93, an IC50 [2] of 0.0191 µM and an IC50 [3] of 0.0132 µM.

Compound `CCCN(CCC)C(=O)Cc1c(-c2ccccc2)nc2ccc([N+](=O)[O-])cn12` has a pIC50 [1] of 5.47, an IC50 [2] of 0.00759 µM and an IC50 [3] of 0.00776 µM.

`CCCN(CCC)C(=O)Cc1c(-c2ccc(Cl)cc2)nc2c(Cl)cccn12` gave a pIC50 [1] of 2.4, an IC50 [2] of 0.00427 µM and an IC50 [3] of 0.00741 µM. For the same compound, the Activity [4] was 4.5, the Activity [5] was -15.2 and the Activity [6] was -6.1.

Compound `CCC(C)N(C)C(=O)c1cc2ccccc2c(-c2ccccc2Cl)n1` (configuration not stated) [PK-11195] has a pIC50 [1] of 4.67, an Activity [4] of -16 and an Activity [5] of 91. It also gave an Activity [6] of 4.3.

Work on `CCCN(CCC)C(=O)Cc1c(-c2ccccc2)nc2ccc(C(=O)OC)cn12` yielded a pIC50 [1] of 4.92, an IC50 [2] of 0.0166 µM and an IC50 [3] of 0.0269 µM. It also gave an Activity [4] of 17.1, an Activity [5] of 11.6 and an Activity [6] of 11.4.

`CCCN(CCC)C(=O)Cc1c(-c2ccc(Cl)cc2)nc2c(N)cccn12` gave a pIC50 [1] of 5.07, an IC50 [2] of 0.00631 µM and an IC50 [3] of 0.00457 µM.

`CCCCN(CCCC)C(=O)Cc1c(-c2ccccc2)nc2ccccn12` was tested, and the pIC50 [1] was 6.3, the IC50 [2] was 0.017 µM and the IC50 [3] was 0.0229 µM. For the same compound, the Activity [4] was 17.4, the Activity [5] was under 58.2 and the Activity [6] was under 44.6.

`CCCN(CCC)C(=O)Cc1c(-c2ccc(Cl)cc2)nc2c(Cl)cc(Cl)cn12` [ALPDEM] showed a pIC50 [1] of 2.4, an IC50 [2] of 0.001 µM and an IC50 [3] of 0.00263 µM.
